The results in this text go back to ChEMBL document CHEMBL1122138, “Fluorinated retinoic acids and their analogues. 3. Synthesis and biological activity of aromatic 6-fluoro analogues” (1982).

Holding throughout (assay type): functional
Experiment [1] concerns Mus musculus. Nature of the experiment: Antipapilloma activity was measured in mice as percentage effect by ip administration at the dose of 5 mg/kg/day. The following applies: route intraperitoneal.
For experiment [2], the system named is Mus musculus. Nature of the experiment: Antipapilloma activity was measured in mice as percentage effect by ip administration at the dose of 20 mg/kg/day. Conditions: route intraperitoneal.
For experiment [3], the system named is Mus musculus. Nature of the experiment: Antipapilloma activity was measured in mice as percentage effect by ip administration at the dose of 40 mg/kg/day. Conditions: route intraperitoneal.
The subject of experiment [4] is Mus musculus. The experiment is described as follows: Antipapilloma activity was measured in mice as percentage effect by ip administration at the dose of 10 mg/kg/day. The following applies: route intraperitoneal.
For experiment [5], the species on record is Mus musculus. The experiment is described as follows: Hypervitaminosis A dose, a measure of toxicity, in mice was determined. The method, boiled down: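 Mice received retinoid suspended in water with 0.1% carboxymethylcellulose and 0.01% Triton X-100. Dosing was ip daily Mon–Fri in week 1 and Mon–Thu in week 2. Symptoms were scored one day after the last injection: weight loss, skin redness/scaling, hair loss, nose/mouth mucosal changes, bone fractures. The value is the lowest daily dose at which 2 of 3 mice show one or more symptoms.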

For experiment [6], the system named is Mus musculus. Nature of the experiment: Antipapilloma activity was measured in mice as percentage effect by ip administration at the dose of 80 mg/kg/day. The following applies: route intraperitoneal.

Regarding `COC(=O)/C=C(C)/C=C/C(F)=C(C)/C=C/c1c(C)cc(OC)c(C)c1C`, the Effect is recorded as -28% with Mus musculus [1], -60% with Mus musculus [2], -79% with Mus musculus [3] and -35% in the experiment on Mus musculus [4]. In the experiment filed under Mus musculus [5], the Dose was 50 mg/kg.
Regarding `COC(=O)/C=C(C)/C=C/C(F)=C(C)/C=C/c1c(Cl)cc(OC)c(Cl)c1Cl`, in the experiment on Mus musculus [6], the Effect is on record as -58%. Further, the Dose in the experiment filed under Mus musculus [5] was more than 200 mg/kg.
The corresponding values for `COC(=O)/C=C(C)/C=C/C(F)=C(C)/C=C/c1c(C)cc(C)c(Cl)c1C` are -48% and 200 mg/kg.
In the case of `COC(=O)/C=C(C)/C=C/C(F)=C(C)/C=C/c1c(C)cc(OC)c(C)c1Cl`, in the experiment on Mus musculus [2], the Effect is -56%. Also, in the experiment listed under Mus musculus [5], the Dose stood at 50 mg/kg.
As to `COC(=O)/C=C(C)/C=C/C(F)=C(C)/C=C/c1c(Cl)cc(OC)c(C)c1Cl`, the Effect in the experiment on Mus musculus [6] is listed as -64%. In the experiment listed under Mus musculus [5], the Dose worked out at 200 mg/kg.
Regarding `COC(=O)/C=C(C)/C=C/C(F)=C(C)/C=C/c1c(Cl)cc(OC)c(C)c1C`, in the experiment with Mus musculus [3], the Effect is listed as -41%. The compound also returned a Dose in the experiment filed under Mus musculus [5] of 200 mg/kg.
